According to ChEMBL document CHEMBL1151276, “Antiviral Terpenoid Constituents of Ganoderma pfeifferi” (J Nat Prod, 2005):
Values after ≈ are worked out from the molar mass of the structure shown. Active and inactive are the calls of the source. The calls are words filed in the database; no cut-off is given here.

Key:
Format in all cases: functional, organism-based
[1] = test system: Influenza A virus; assay: Antiviral activity against influenza A virus infected in MDCK cells
Procedure, shortened: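 Each compound (1.0 mg) was dissolved in 100 µL methanol, then in MEM, giving a 1 mg/mL stock. Compounds were tested at noncytotoxic concentrations against influenza A virus and HSV type I.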

[2] = test system: Staphylococcus aureus; assay: Antimicrobial activity against Staphylococcus aureus ATCC 6538 at 200 ug/disk by agar diffusion method
Procedure, shortened: (§1)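 Agar diffusion per European Pharmacopoeia. Antibiotic medium No. 1 inoculated with cell suspension and poured into plates. Paper disks loaded with 200 µg substance placed on the cooled agar, then prediffused 2 h in a refrigerator. Incubation 18 h at 37 °C (C. maltosa at 27 °C). Inhibition zone diameters read at end of incubation. Penicillin G positive control.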

[3] = test system: Escherichia coli; assay: Antimicrobial activity against Escherichia coli ATCC 11229 at 200 ug/disk by agar diffusion method; procedure, shortened: as §1
[4] = test system: Candida maltosa; assay: Antimicrobial activity against Candida maltosa SBUG 700 at 200 ug/disk by agar diffusion method; procedure, shortened: as §1

Structure (SMILES)	IC50 [1]	Activity [2]	Activity [3]	Activity [4]	Activity [1]
CC(C)[C@@H](C)/C=C/[C@@H](C)[C@H]1CC[C@H]2C3=CC[C@H]4C[C@@H](O)CC[C@]4(C)[C@H]3CC[C@]12C	0.78 µg/mL (≈ 1.96 µM)	inactive	inactive	inactive	–
CC(C)[C@@H](C)/C=C/[C@@H](C)[C@H]1CC[C@H]2C3=CCC4CC(=O)CC[C@]4(C)[C@H]3CC[C@]12C (stereo not given in full)	–	inactive	inactive	inactive	–
CC(CC(=O)C[C@@](C)(O)C1=C[C@H](O)[C@]2(C)[C@]1(C)C(=O)C=C1[C@@]3(C)CCC(=O)C(C)(C)[C@@H]3C[C@H]3O[C@@]132)C(=O)O (stereo not given in full)	–	inactive	inactive	inactive	–
NC12CC3CC(CC(C3)C1)C2.O=S(=O)(O)O [AMANTADINE SULFATE]	15 µg/mL	–	–	–	–
C/C(C=O)=C\CC[C@@H](C)[C@H]1CC[C@@]2(C)C3=CC[C@H]4C(C)(C)C(=O)CC[C@]4(C)C3=CC[C@]12C [GANODERAL A]	–	–	–	–	inactive
C/C(=C\CC[C@@H](C)[C@H]1CC[C@@]2(C)C3=CC[C@H]4C(C)(C)C(=O)CC[C@]4(C)C3=CC[C@]12C)CO [GANODEROL A]	–	inactive	inactive	inactive	inactive
C/C(=C\CC[C@@H](C)[C@H]1CC[C@@]2(C)C3=C(CC[C@]12C)[C@@]1(C)CCC(=O)C(C)(C)[C@@H]1CC3=O)CO [GANODERONE A]	–	inactive	inactive	inactive	inactive
C[C@H](CCC1OC1(C)CO)[C@H]1CC[C@@]2(C)C3=C(CC[C@]12C)[C@@]1(C)CCC(=O)C(C)(C)[C@@H]1CC3=O (stereo not given in full) [GANODERONE C]	2.6 µg/mL (≈ 5.52 µM)	–	–	–	–
C/C(C=O)=C\CC[C@@H](C)[C@H]1CC[C@@]2(C)C3=C(CC[C@]12C)[C@@]1(C)CCC(=O)C(C)(C)[C@@H]1CC3=O [LUCIALDEHYDE B]	3 µg/mL (≈ 6.63 µM)	inactive	inactive	inactive	–
